Shown is part of a subset that was picked to be rich in hits.
Redox H2O2 prof – compounds producing H2O2 with reducing agent – biochemical, NIH compound library profiling, artefact control for MLSCN library redox annotation, primary screen; DTT-dependent redox cycling H2O2, phenol red/HRP absorbance; 100% = 100 µM peroxide control, 0% = buffer; activation, % at 10 µM; actives 0.03% (n = 200,000); AID 878;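 active = activation of at least 50% relative to the plate's high and low controls in the primary single-dose screen; inactive = activation below 50%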;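 note: compound incubated with DTT at 0.8 mM final as the reducing agent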
Lmaj promast – reduces viability of Leishmania major promastigotes. resazurin fluorescence viability. inhibition, % at 10 µM. actives 9% (n = 200,000); in the data active = inhibition above about 50%;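 note: promastigotes grown with compound for 44 hours at 28 °C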
MPTP block – permeability transition pore inhibition. isolated mouse mitochondria, Ca2+ swelling absorbance, 30 min. inhibition, % at 10 µM. actives 1.4% (n = 360,000);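 active = inhibition of 50% or more, scaled per plate between neutral and stimulator controls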;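 note: 0% = DMSO wells given calcium and 100% = 1 mM EGTA wells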
T cruzi repl – blocks replication of Trypanosoma cruzi; T. cruzi beta-gal in NIH3T3, luminescence, 90 h; inhibition, % (test concentration not listed); actives 1.4% (n = 300,000);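 active = mean inhibition across valid replicates above about 55%, limit read from the data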;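 note: signal also drops with host cell toxicity which is not excluded here; 0% = plate median of DMSO wells and 100% = zero luminescence signal; higher percent means less beta-gal luminescence so fewer parasites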
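System: NIH/3T3 fibroblasts plus reporter T. cruzi. Medium: DMEM plus 2% FBS. Probe or stimulus: 5000 reporter trypomastigotes per well. Compound: single 50 nL compound addition per well in DMSO. Incubation: co-culture of at least 90 h after 3 h attachment. Detection: GalScreen β-gal luminescence, detergent lysis, 60 min. Evaluation: parasite load inhibition, %.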
Lipid droplet – hepatic lipid droplet formation modulation | AML12 mouse hepatocytes, oleate lipid droplets, BODIPY imaging | inhibition, % at 6.5 µM | actives 0.4% (n = 240,000) | AID 1656;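 active = lipid droplet intensity inhibited by at least 50%, with more than 500 cells counted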
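System: AML12 hepatocytes (mouse). Probe or stimulus: oleic acid at 100 µM to induce lipid droplet formation. Times: overnight treatment with compound plus oleate. Detection: Image-based BODIPY and DAPI two-channel analysis. Evaluation: percent inhibition of filter-corrected integrated lipid droplet intensity per well.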
Starred values were filed as active, the others as inactive; ? = inconclusive; . = not tested or not shown.

SMILES | Redox H2O2 prof | Lmaj promast | MPTP block | T cruzi repl | Lipid droplet
CC1CCCCC1NC(=O)CSc1nnc(COc2ccc(Cl)cc2)o1 (stereo unspecified) | . | . | 1 | -4 | 13
COc1ccc(/C=C/c2nc3ccccc3n2C)cc1 | 0 | 85* | 1 | 10 | 22
O=C(CN1CCN(Cc2ccccc2Cl)CC1)N/N=C/c1cccs1 | . | . | 1 | -1 | 10
COc1cc(CNCc2cccs2)ccc1OCC(=O)NC(C)(C)C | -3 | 89* | 0 | 12 | .
N#Cc1ccc(Sc2ccccn2)c([N+](=O)[O-])c1 | . | . | 1 | -4 | -3
Brc1ccc(-c2cn3c(n2)CCc2ccc4cccnc4c2-3)cc1 | 2 | 100* | -3 | 5 | .
CCN(C(=O)COc1ccc(C)nc1[N+](=O)[O-])C1CCS(=O)(=O)C1 (stereo unspecified) | . | 51* | 0 | -8 | 12
COC(=O)COc1cc(OCC(=O)OC)c2c(C)c(Cl)c(=O)oc2c1 | 0 | 51* | -1 | -9 | 3
CCOc1nc(NC2CCCCC2)nc(NC(C)(C)C)n1 | 2 | 78* | 1 | 44 | 2
CCOC(=O)/C(C(=O)Nc1ccc(Cl)cc1Cl)=C1/NC(C)(C)Cc2ccccc21 | 1 | 73* | . | 6 | 0
CC(C)Oc1cccc(C(=O)C2CCCN(Cc3cnc(N4CCOCC4)s3)C2)c1 (stereo unspecified) | 0 | 29 | -1 | 59* | -1
O=C(CN1CCN(Cc2ccc3c(c2)OCO3)CC1)NCC(F)(F)F | . | . | 0 | 0 | -6
COc1ccc(Br)cc1S(=O)(=O)N1CCCc2ccccc21 | . | . | 0 | 9 | -26
O=C(N/N=C/c1ccccc1)c1n[nH]c2c1CCCC2 | 0 | 16 | -1 | -6 | 1
CCN(CC)c1ccc(N=Cc2cc(Br)ccc2O)cc1 | 0 | 9 | -2 | 61* | 0
CCOC(=O)C1CCN(Cc2ccc(F)c(F)c2)CC1 | 0 | 80* | 1 | -3 | 7
COc1ccccc1C(=O)NCC(=O)OCC(=O)Nc1ccc2[nH]c(=O)[nH]c2c1 | . | . | -3 | -9 | .
CCOc1cc(CNCc2cccs2)ccc1OCC(=O)NC(C)(C)C | 0 | 5 | 1 | 4 | 1
COc1ccc(-n2cnnc2SCC(=O)Nc2ccc(N3CCOCC3)cc2)cc1 | 1 | 52* | 0 | -13 | .
Cc1ccc2c(CN3CCN(S(=O)(=O)c4ccccc4C(F)(F)F)CC3)cc(=O)oc2c1C | . | . | 1 | . | .
O=C1C(N2CCOCC2)=C(n2nnc3ccccc32)C(=O)c2ccccc21 | 0 | 100* | 4 | ? | 0
O=S(=O)(CCN1CCOCC1)c1ccc(OC(F)(F)F)cc1 | . | . | 0 | -9 | .
CCN(CC)CCNC(=O)Cc1c(C(=O)O)n(CC)c2ccccc12 | 0 | -8 | 0 | -8 | -2
Cc1ccc(C(=O)N2CCN(c3ncccn3)CC2)cc1S(=O)(=O)N1CCCCC1 | 0 | 59* | 0 | 12 | 5
O=C(CCC1CCCN(Cc2ccc3c(c2)CCO3)C1)NCc1ccc(F)c(F)c1 (stereo unspecified) | 0 | 99* | 1 | 63* | 0
SMILES | Redox H2O2 prof | Lmaj promast | MPTP block | T cruzi repl | Lipid droplet
O=c1c2cc(NC(=S)N3CCC(N4CCCCC4)CC3)ccc2nc2n1CCCCC2 | -1 | -3 | -3 | 0 | -22
CCCN(CCC)CCCOC(=O)c1ccc(Cl)cc1Cl | 0 | 90* | 4 | -15 | 7
COc1ccc(S(=O)(=O)N2CCCN(Cc3cccc(F)c3)CC2)cc1 | 1 | 90* | 0 | -20 | .
CCc1cc2c(Sc3nc4ccccc4s3)ncnc2s1 | -3 | 18 | 1 | 31 | .
CCCCc1sc(-c2c(C#N)c(N)nc3c2CCCCC3)cc1[N+](=O)[O-] | -5 | 2 | 3 | 55* | .
CCn1c(SCC(=O)O)nnc1-c1ccc(S(=O)(=O)N2CCCC2)cc1 | . | . | -1 | -16 | -3
CCCCNc1c(-c2ccc(OC)c(SC(C)CC)c2)nc2cc(C)ccn12 (stereo unspecified) | . | . | 46 | . | .
COc1cc(C(=O)O/N=C2/C=CC(=O)C(C)=C2C)cc(OC)c1OC | 0 | 100* | 1 | . | .
COC(=O)c1ccc(COC(=O)c2ccc(SC)cc2OC)cc1 | 0 | -8 | 1 | 3 | -9
CCc1ccc(C(=O)c2cnc3ccc(OC)cc3c2N2CCN(CC)CC2)cc1 | -1 | 69* | 0 | 50 | -13
C=CCNc1nc(C(=O)OC(C)C(=O)c2ccc(C)cc2)cs1 (stereo unspecified) | . | . | 0 | . | .
CCOP(=O)(OCC)C(Nc1ccc(F)cc1)c1ccccc1 (stereo unspecified) | . | . | 2 | 9 | -9
CC(=O)Oc1ccc(N(C(C)=O)S(=O)(=O)c2cccs2)c2ccccc12 | 0 | 100* | 0 | -5 | -16
Cc1c(C2=CCN(S(=O)(=O)c3ccc(Br)cc3)CC2)c2ccccc2n1C | 0 | 64* | 2 | 13 | -3
Cc1c(CN2CCC(CO)(CC3CCCCO3)CC2)cnn1C (stereo unspecified) | -1 | -7 | 0 | 6 | 11
O=C(O)c1nn2cc(CCO)cnc2c1Cl | 0 | -1 | -3 | -11 | -10
CCCCc1ccc(NC(=O)COc2ccc(C(=O)Nc3ccccc3OC)cc2)cc1 | 0 | 72* | . | 1 | 0
Cc1ccc(CNC(=O)CCC2CCCN(Cc3c(C)nn(C(C)C)c3C)C2)o1 (stereo unspecified) | 0 | -5 | 1 | 67* | 9
COc1ccc(O)c(/C=N/NC(=O)CCC(=O)Nc2ccc(F)cc2)c1 | . | . | 1 | -8 | -27
O=C(/C=C/[C@H]1O[C@@H](n2cnc3c(NC(=O)c4ccccc4)ncnc32)[C@H](O)[C@@H]1O)NCCc1ccc(F)cc1 | . | . | -2 | . | .
COc1cccc(CNc2ccccc2O)c1OCc1ccccc1F | 0 | 62* | 1 | -9 | -6
Cc1cc(C(=O)Cn2ncc(Cl)c(Cl)c2=O)c(C)n1CC(F)(F)F | 0 | 63* | 0 | -29 | -13
COc1ccc(CCNc2nc(=S)[nH]c3cc(OC)c(OC)cc23)cc1OC | 0 | 10 | 1 | -84 | 24
Cc1ccc(C(=O)Nc2cccc(C(=O)NCc3ccccc3)c2)cc1 | 0 | 52* | 1 | 1 | -4
O=C(NC1CC(=O)N(c2ccc(Cl)cc2)C1)C1CC1 (stereo unspecified) | . | . | 1 | 0 | .

Bioassay records (PubChem BioAssay)
